From ChEMBL document CHEMBL4480390, “Cink4T, a quinazolinone-based dual inhibitor of Cdk4 and tubulin polymerization, identified via ligand-based virtual screening, for efficient anticancer therapy” (Eur J Med Chem, 2019)
pEC50, pIC50: −log10 of the molar value. The source made the active and inactive calls. The rule behind the calls is not given here.

What follows are compounds tested against Cyclin-dependent kinase 4/cyclin D1 (Homo sapiens) (UniProt P11802+P24385) (assay: Inhibition of recombinant human N-terminal GST-tagged CDK4 (S4 to E303 residues)/Cyclin D1 (Q4 to I295 residues) expressed in sf9 cells at 10 uM using RBCTF as substrate measured after 1 hr by ADP-glo luminescence assay relative to control). Conditions: not given.

SMILES	inhibition
CCOc1ccc(NC(=O)COc2ccc(-c3nc4ccccc4c(=O)[nH]3)cc2OC)cc1	0%
Cc1ccc(NC(=O)COc2ccc(-c3nc4ccccc4c(=O)[nH]3)cc2)cc1	5%
COc1ccc(-c2nc3ccccc3c(=O)[nH]2)cc1OCc1ccc(F)cc1F	45%
O=c1[nH]c(-c2ccc(Br)cc2)nc2ccccc12	31%
COc1ccc(NC(=O)COc2ccc(-c3nc4ccccc4c(=O)[nH]3)cc2OC)cc1	41%
O=c1[nH]c(-c2ccc(OCc3ccc(F)cc3F)cc2)nc2ccccc12	30%
COc1ccc(-c2nc3ccccc3c(=O)[nH]2)cc1OCC(=O)Nc1ccc([N+](=O)[O-])cc1	1%
O=C(COc1ccc(-c2nc3ccccc3c(=O)[nH]2)cc1)Nc1ccc([N+](=O)[O-])cc1	26%
CS(=O)(=O)Oc1ccc(-c2nc3ccccc3c(=O)[nH]2)cc1	42%
O=c1[nH]c(-c2ccc(O)cc2)nc2ccccc12	30%
C#CCOc1ccc(-c2nc3ccccc3c(=O)[nH]2)cc1OC	38%
COc1cc(-c2nc3ccccc3c(=O)[nH]2)ccc1OCc1ccc(F)cc1F	36%
COc1cc(-c2nc3ccccc3c(=O)[nH]2)ccc1O	39%
COc1cc(-c2nc3ccccc3c(=O)[nH]2)ccc1Oc1ccc(Cl)cc1Cl	55%
CC(=O)c1c(C)c2cnc(Nc3ccc(N4CCNCC4)cn3)nc2n(C2CCCC2)c1=O	95%
O=C(COc1ccc(-c2nc3ccccc3c(=O)[nH]2)cc1)NC1CCCCC1	20%
O=c1[nH]c(-c2ccc([N+](=O)[O-])cc2)nc2ccccc12	0%
COc1ccc(-c2nc3ccccc3c(=O)[nH]2)cc1OCC(=O)Nc1ccccc1C	-5%
COc1ccc(-c2nc3ccccc3c(=O)[nH]2)cc1OCC(=O)Nc1ccccc1	20%

SMILES	inhibition
COc1cc(-c2nc3ccccc3c(=O)[nH]2)ccc1OCC(=O)Nc1ccc(F)cc1	7%
COc1ccc(NC(=O)COc2cc(-c3nc4ccccc4c(=O)[nH]3)ccc2OC)cc1	14%
Oc1nc(-c2cccnc2)nc2ccccc12	36%
COc1cccc(NC(=O)COc2cc(-c3nc4ccccc4c(=O)[nH]3)ccc2OC)c1	5%
O=c1[nH]c(-c2ccc(Oc3ccc(F)cc3)cc2)nc2ccccc12	30%
COc1ccc(-c2nc3ccccc3c(=O)[nH]2)cc1O	0%
COc1ccccc1NC(=O)COc1cc(-c2nc3ccccc3c(=O)[nH]2)ccc1OC	21%
O=C(COc1ccc(-c2nc3ccccc3c(=O)[nH]2)cc1)Nc1cccc2ccccc12	5%
COc1ccc(-c2nc3ccccc3c(=O)[nH]2)cc1OCC(=O)Nc1ccccc1Cl	41%
CCOc1ccc(NC(=O)COc2cc(-c3nc4ccccc4c(=O)[nH]3)ccc2OC)cc1	3%
O=C(COc1ccc(-c2nc3ccccc3c(=O)[nH]2)cc1)Nc1ccccc1	45%
O=C(COc1ccc(-c2nc3ccccc3c(=O)[nH]2)cc1)Nc1ccc2ccccc2c1	0%
O=C(COc1ccc(-c2nc3ccccc3c(=O)[nH]2)cc1O)Nc1ccc(Cl)cc1	0%
COc1cc(-c2nc3ccccc3c(=O)[nH]2)ccc1OS(C)(=O)=O	78%
COc1cccc(NC(=O)COc2ccc(-c3nc4ccccc4c(=O)[nH]3)cc2OC)c1	16%
COc1ccc(-c2nc3ccccc3c(=O)[nH]2)cc1Oc1ccc(F)cc1	46%
CCCCNC(=O)COc1ccc(-c2nc3ccccc3c(=O)[nH]2)cc1OC	48%
O=c1[nH]c(-c2cccc(O)c2)nc2ccccc12	-6%

These compounds were tested against CDK9/cyclin T1 (Homo sapiens) (UniProt O60563+P50750) (assay: Inhibition of N-terminal GST-HIS6 fusion protein tagged human full length CDK9 (M1 to F372 residues)/N-terminal HIS6-fused human Cyclin-T1 (M1 to K726 residues) expressed in Sf9 cells at 10 uM using RBCTF as substrate measured after 1 hr by ADP-glo luminescence assay relative to control). Conditions: not given.
Outline: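 ADP-Glo kinase assay with 200 ng Cdk-cyclin enzyme, ATP (125 µM in 2.5x mix) and 25 µg substrate (RBCTF or RBER-CHKtide, per Cdk). Buffer: Tris, MgCl2, BSA, DTT, MnCl2 cofactor, DMSO. Reaction 1 h at 21°C; ADP-Glo 40 min, then detection reagent 40 min. Luminescence read. IC50 by 4-parameter fit; three independent experiments.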

SMILES	inhibition
CC(=O)c1c(C)c2cnc(Nc3ccc(N4CCNCC4)cn3)nc2n(C2CCCC2)c1=O	-4%
COc1cc(-c2nc3ccccc3c(=O)[nH]2)ccc1OS(C)(=O)=O	-5%

Each compound was assayed against CDK2/Cyclin A2 (Homo sapiens, UniProt P24941) (assay: Inhibition of human full length N-terminal GST-fused CDK2 (M1 to L298 residues)/human full length Cyclin-A2 (M1 to L432 residues) expressed in Sf9 cells using histone H1 as substrate measured after 1 hr by ADP-glo luminescence assay). Conditions: not given.

SMILES	pIC50
COc1cc(-c2nc3ccccc3c(=O)[nH]2)ccc1OS(C)(=O)=O	< 4.00

The compounds below were run against Tubulin (Sus scrofa) (UniProt P02554+P02550) (assay: Inhibition of porcine tubulin polymerization at 5 uM incubated for 1 min by fluorescence based assay). Conditions: not given.
Sequence of Tubulin (Sus scrofa) (P02550 whole entry, looked up): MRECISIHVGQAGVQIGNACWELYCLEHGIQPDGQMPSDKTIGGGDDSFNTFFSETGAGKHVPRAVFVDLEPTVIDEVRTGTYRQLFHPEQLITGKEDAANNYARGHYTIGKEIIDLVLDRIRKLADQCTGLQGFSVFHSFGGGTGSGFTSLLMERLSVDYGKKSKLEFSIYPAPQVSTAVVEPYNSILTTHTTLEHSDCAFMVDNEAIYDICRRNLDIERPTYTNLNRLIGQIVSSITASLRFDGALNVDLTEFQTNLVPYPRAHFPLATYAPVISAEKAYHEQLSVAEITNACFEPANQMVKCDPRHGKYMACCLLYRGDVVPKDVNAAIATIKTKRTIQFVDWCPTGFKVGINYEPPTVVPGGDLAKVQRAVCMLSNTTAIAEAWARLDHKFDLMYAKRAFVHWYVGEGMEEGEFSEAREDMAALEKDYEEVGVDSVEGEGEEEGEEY
Sequence of Tubulin (Sus scrofa) (P02554 whole entry, looked up): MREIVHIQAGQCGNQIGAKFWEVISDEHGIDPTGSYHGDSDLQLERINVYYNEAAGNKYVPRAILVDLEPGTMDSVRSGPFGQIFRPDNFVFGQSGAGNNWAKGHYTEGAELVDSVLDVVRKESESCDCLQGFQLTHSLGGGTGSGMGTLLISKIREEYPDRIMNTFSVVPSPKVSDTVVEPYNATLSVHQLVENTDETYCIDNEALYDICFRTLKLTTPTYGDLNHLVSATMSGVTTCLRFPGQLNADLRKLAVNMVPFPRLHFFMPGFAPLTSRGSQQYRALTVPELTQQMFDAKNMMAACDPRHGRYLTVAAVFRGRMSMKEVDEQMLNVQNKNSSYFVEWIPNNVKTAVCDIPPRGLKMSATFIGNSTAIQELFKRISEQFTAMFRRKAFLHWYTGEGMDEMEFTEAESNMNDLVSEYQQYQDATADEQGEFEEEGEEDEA
Format: protein assay
Outline: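 Compounds added from 10x stocks in duplicate and warmed at 37°C ≤1 min. Ice-cold tubulin pre-mix then added. Fluorescent reporter read at ex 360/em 460 nm for 60 min. Paclitaxel served as enhancer control, CaCl2 as inhibitor control.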

SMILES	inhibition
COc1cc(-c2nc3ccccc3c(=O)[nH]2)ccc1OS(C)(=O)=O	Active

What follows are compounds tested on A549 (assay: cells). Conditions: Homo sapiens, A549, 72 h.

SMILES	pEC50
COc1cc(-c2nc3ccccc3c(=O)[nH]2)ccc1OS(C)(=O)=O	5.15

What follows are compounds tested on Calu-1 (assay: cells). Conditions: Homo sapiens, Calu-1, 72 h.

SMILES	pEC50
COc1cc(-c2nc3ccccc3c(=O)[nH]2)ccc1OS(C)(=O)=O	5.05

These compounds were tested on MDA-MB-468 (assay: cells). Conditions: Homo sapiens, MDA-MB-468, 72 h.

SMILES	pEC50
COc1cc(-c2nc3ccccc3c(=O)[nH]2)ccc1OS(C)(=O)=O	< 4.30

What follows are compounds tested on T47D (assay: cells). Conditions: Homo sapiens, 72 h.

SMILES	pEC50
COc1cc(-c2nc3ccccc3c(=O)[nH]2)ccc1OS(C)(=O)=O	5.10
